Data reported in ChEMBL document CHEMBL3085664, “Structure-activity relationship of imidazopyridinium analogues as antagonists of neuropeptide s receptor” (J Med Chem, 2013).
Activity calls are given as the source filed them. No cut-off for these calls is given here.

What was measured:
Neuropeptide S receptor [1] = target: T1, Neuropeptide S receptor (Homo sapiens, UniProt Q6W5P4); test: Antagonist activity at neuropeptide S receptor (unknown origin) expressed in CHO cells assessed as cAMP level after 30 mins by […] assay; assay type: functional, cell-based; details: read-out: IC50
T1 sequence (Q6W5P4 whole entry): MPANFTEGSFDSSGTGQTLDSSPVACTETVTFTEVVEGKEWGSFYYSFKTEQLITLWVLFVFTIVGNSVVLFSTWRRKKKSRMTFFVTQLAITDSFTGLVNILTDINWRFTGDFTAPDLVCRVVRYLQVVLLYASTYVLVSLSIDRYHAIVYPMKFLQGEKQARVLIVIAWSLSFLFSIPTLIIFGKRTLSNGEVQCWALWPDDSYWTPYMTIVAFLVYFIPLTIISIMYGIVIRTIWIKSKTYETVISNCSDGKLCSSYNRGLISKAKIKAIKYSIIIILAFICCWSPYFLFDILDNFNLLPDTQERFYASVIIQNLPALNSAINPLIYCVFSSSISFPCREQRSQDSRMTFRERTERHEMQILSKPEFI
Outline: (§1)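 CHO cells stably expressing NPSR, 1800 cells/well in 1536-well format, seeded overnight at 37°C in medium without Geneticin. Stimulation buffer (PBS, 0.1% BSA, 0.05% Tween-20, 500µM Ro 20-1724, EC80 NPS) was added for 30 min at 37°C. cAMP was read by HTRF (d2-cAMP/cryptate anti-cAMP in lysis buffer, 30 min). IC50 is the mean with SD of two independent experiments, each run in duplicate.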

[2] = Plasma concentration in mouse at 10 mg/kg, ip after 12 hrs; assay type: ADME, organism-based; set-up: dose 10 mg/kg, route intraperitoneal
Outline: (§2)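 Mouse pharmacokinetics after a single 10 mpk intraperitoneal dose. Plasma and brain were sampled at 0, 0.083, 0.25, 0.5, 1, 2, 4, 8, 12 and 24 h. Concentrations are reported as the mean of N=3 at each time point, in ng/mL or nM for plasma and ng/g or nmol/g for brain.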

Mu-type opioid receptor [3] = target: T2, Mu-type opioid receptor (Homo sapiens, UniProt P35372); test: Displacement of radiolabeled DAMGO from human recombinant mu opioid receptor expressed in OPRM1 cells; assay type: cell-based
T2 sequence (P35372 whole entry): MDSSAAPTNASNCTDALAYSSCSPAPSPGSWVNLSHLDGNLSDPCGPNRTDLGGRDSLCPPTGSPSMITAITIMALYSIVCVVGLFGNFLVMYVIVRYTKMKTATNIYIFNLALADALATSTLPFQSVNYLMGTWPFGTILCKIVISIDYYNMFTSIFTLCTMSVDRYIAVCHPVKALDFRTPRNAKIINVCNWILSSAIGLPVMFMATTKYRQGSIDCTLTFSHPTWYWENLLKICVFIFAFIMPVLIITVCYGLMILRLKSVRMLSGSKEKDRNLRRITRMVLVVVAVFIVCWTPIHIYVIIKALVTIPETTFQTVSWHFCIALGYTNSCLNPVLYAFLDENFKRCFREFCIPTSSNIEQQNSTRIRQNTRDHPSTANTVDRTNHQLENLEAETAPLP

[4] = Metabolic stability in mouse liver microsomes assessed as compound remaining after 30 mins in presence NADPH; assay type: ADME, Microsome; details: read-out: Stability
Outline: (§3)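 Compound was incubated with mouse liver microsomes, and percent parent remaining was determined at 15, 30 and 60 min. Values are means from a single experiment run in duplicate.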

Neuropeptide S receptor [5] = target: T1, Neuropeptide S receptor; test: Antagonist activity at neuropeptide S receptor (unknown origin) expressed in CHO cells assessed as inhibition of NPS-induced ERK activation after 20 mins by HTRF assay; assay type: cell-based
[6] = Plasma concentration in mouse at 10 mg/kg, ip after 1 hrs; assay type: ADME, organism-based; set-up: dose 10 mg/kg, route intraperitoneal; outline: as §2
Brain [7] = test: Drug level in mouse brain at 10 mg/kg, ip after 2 hrs; assay type: ADME, organism-based; set-up: dose 10 mg/kg, route intraperitoneal; details: in vivo; outline: as §2
[8] = Metabolic stability in mouse liver microsomes assessed as compound remaining after 30 mins in absence NADPH; assay type: ADME, Microsome; details: read-out: Stability; outline: as §3
[9] = Plasma concentration in mouse at 10 mg/kg, ip after 0.5 hrs; assay type: ADME, organism-based; set-up: dose 10 mg/kg, route intraperitoneal; outline: as §2
Rattus norvegicus [10] = test: Inhibition of alcohol-induced ERK-phosphorylation in rat in central amygdala at 1 mg/kg, ip; assay type: functional, organism-based; set-up: dose 1 mg/kg
[11] = Plasma concentration in mouse at 10 mg/kg, ip after 24 hrs; assay type: ADME, organism-based; set-up: dose 10 mg/kg, route intraperitoneal; outline: as §2
Plasma [12] = test: AUClast in mouse plasma at 10 mg/kg, ip; assay type: ADME, organism-based; set-up: dose 10 mg/kg, route intraperitoneal, time 0 - last; details: in vivo; outline: as §2
Brain [13] = test: AUClast in mouse brain at 10 mg/kg, ip; assay type: ADME, organism-based; set-up: time 0 - last, dose 10 mg/kg, route intraperitoneal; details: in vivo; outline: as §2
[14] = Plasma concentration in mouse at 10 mg/kg, ip after 8 hrs; assay type: ADME, organism-based; set-up: dose 10 mg/kg, route intraperitoneal; outline: as §2
[15] = Plasma concentration in mouse at 10 mg/kg, ip after 2 hrs; assay type: ADME, organism-based; set-up: dose 10 mg/kg, route intraperitoneal; outline: as §2
Plasma [16] = test: Tmax in mouse plasma at 10 mg/kg, ip; assay type: ADME, organism-based; set-up: dose 10 mg/kg, route intraperitoneal; details: in vivo; outline: as §2
Brain [17] = test: Drug level in mouse brain at 10 mg/kg, ip after 0.5 hrs; assay type: ADME, organism-based; set-up: dose 10 mg/kg, route intraperitoneal; details: in vivo; outline: as §2
Brain [18] = test: Drug level in mouse brain at 10 mg/kg, ip after 0.25 hrs; assay type: ADME, organism-based; set-up: dose 10 mg/kg, route intraperitoneal; details: in vivo; outline: as §2
Brain [19] = test: Drug level in mouse brain at 10 mg/kg, ip after 1 hrs; assay type: ADME, organism-based; set-up: dose 10 mg/kg, route intraperitoneal; details: in vivo; outline: as §2
Neuropeptide S receptor [20] = target: T1, Neuropeptide S receptor; test: Antagonist activity at neuropeptide S receptor (unknown origin) expressed in CHO cells assessed as inhibition of NPS-induced calcium mobilization after 10 mins by fluorescence assay; assay type: functional, cell-based; details: read-out: IC50
Outline: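 CHO-NPSR cells, 2000/well in 1536-well plates, incubated overnight, then loaded with no-wash calcium dye for 1 h at 37°C. Compound in DMSO was added for 10 min. Baseline fluorescence was recorded 6 s at 1 Hz, then EC80 NPS in stimulation buffer was added and recording continued 4 min at 1 Hz on a kinetic reader. IC50 is the mean with SD of two independent experiments in duplicate.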

Plasma [21] = test: Cmax in mouse plasma at 10 mg/kg, ip; assay type: ADME, organism-based; set-up: dose 10 mg/kg, route intraperitoneal; details: in vivo; outline: as §2
Neuropeptide S receptor [22] = target: T1, Neuropeptide S receptor; test: Displacement of [125I]Tyr10-NPS from human neuropeptide S receptor expressed in CHO cells after 1.5 hrs by liquid scintillation counting; assay type: cell-based
Outline: (§4)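 Whole CHO cells stably expressing human NPSR at 90–95% confluency in 24-well plates. Cells were incubated with 0.15 nM [125I]Y10-NPS plus increasing compound or unlabeled NPS in DMEM/0.1% BSA, 20°C, 1.5 hr. Nonspecific binding was defined with 1 µM unlabeled human NPS. Cells were washed, lysed in 1 N NaOH and counted by liquid scintillation. IC50 from one experiment in duplicate.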

Brain [23] = test: Tmax in mouse brain at 10 mg/kg, ip; assay type: ADME, organism-based; set-up: dose 10 mg/kg, route intraperitoneal; details: in vivo; outline: as §2
Brain [24] = test: Drug level in mouse brain at 10 mg/kg, ip after 8 hrs; assay type: ADME, organism-based; set-up: dose 10 mg/kg, route intraperitoneal; details: in vivo; outline: as §2
Plasma [25] = test: AUC (infinity) in mouse plasma at 10 mg/kg, ip; assay type: ADME, organism-based; set-up: time infinity, dose 10 mg/kg, route intraperitoneal; details: in vivo; outline: as §2
[26] = Metabolic stability in mouse liver microsomes assessed as compound remaining after 15 mins in presence NADPH; assay type: ADME, Microsome; details: read-out: Stability; outline: as §3
Brain [27] = test: Drug level in mouse brain at 10 mg/kg, ip after 24 hrs; assay type: ADME, organism-based; set-up: dose 10 mg/kg, route intraperitoneal; details: in vivo; outline: as §2
[28] = Metabolic stability in mouse liver microsomes assessed as compound remaining after 60 mins in presence NADPH; assay type: ADME, Microsome; details: read-out: Stability; outline: as §3
[29] = Cmax in mouse brain at 10 mg/kg, ip; assay type: ADME, organism-based; set-up: dose 10 mg/kg, route intraperitoneal; outline: as §2
Rattus norvegicus [30] = test: Toxicity in Wistar rat administered daily; assay type: organism-based; details: in vivo
Mu-type opioid receptor [31] = target: T2, Mu-type opioid receptor; test: Displacement of radiolabeled DAMGO from human recombinant mu opioid receptor expressed in […] at 10 uM; assay type: cell-based
Brain [32] = test: Drug level in mouse brain at 10 mg/kg, ip after 4 hrs; assay type: ADME, organism-based; set-up: dose 10 mg/kg, route intraperitoneal; details: in vivo; outline: as §2
[33] = Plasma concentration in mouse at 10 mg/kg, ip after 0.083 hrs; assay type: ADME, organism-based; set-up: dose 10 mg/kg, route intraperitoneal; outline: as §2
[34] = Plasma concentration in mouse at 10 mg/kg, ip after 4 hrs; assay type: ADME, organism-based; set-up: dose 10 mg/kg, route intraperitoneal; outline: as §2
[35] = Metabolic stability in mouse liver microsomes assessed as compound remaining after 60 mins in absence NADPH; assay type: ADME, Microsome; details: read-out: Stability; outline: as §3
Brain [36] = test: Drug level in mouse brain at 10 mg/kg, ip after 0.083 hrs; assay type: ADME, organism-based; set-up: dose 10 mg/kg, route intraperitoneal; details: in vivo; outline: as §2
Brain [37] = test: Drug level in mouse brain at 10 mg/kg, ip after 12 hrs; assay type: ADME, organism-based; set-up: dose 10 mg/kg, route intraperitoneal; details: in vivo; outline: as §2
Rattus norvegicus [38] = test: Anorectic activity in Wistar rat assessed as […] of NPS-induced reduction of food intake at 20 ug, icv after 15 to 60 mins; assay type: functional, organism-based
[39] = Metabolic stability in mouse liver microsomes assessed as compound remaining after 15 mins in absence NADPH; assay type: ADME, Microsome; details: read-out: Stability; outline: as §3
[40] = Plasma concentration in mouse at 10 mg/kg, ip after 0.25 hrs; assay type: ADME, organism-based; set-up: dose 10 mg/kg, route intraperitoneal; outline: as §2
Plasma [41] = test: Half life in mouse plasma at 10 mg/kg, ip; assay type: ADME, organism-based; set-up: dose 10 mg/kg, route intraperitoneal; details: in vivo; outline: as §2
[42] = Ratio of AUC in brain to AUC in plasma in mouse at 10 mg/kg, ip; assay type: ADME, organism-based; set-up: dose 10 mg/kg, route intraperitoneal; details: brain and plasma, read-out: Ratio AUC; outline: as §2
Neuropeptide S receptor [43] = target: T1, Neuropeptide S receptor; test: Antagonist activity at neuropeptide S receptor (unknown origin) assessed as cAMP level by cell based assay; assay type: functional; outline: as §1
Neuropeptide S receptor [44] = target: T1, Neuropeptide S receptor; test: Antagonist activity at neuropeptide S receptor (unknown origin) assessed as intracellular calcium level by cell based assay; assay type: functional
Outline: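 CHO cells stably expressing NPSR were seeded at 2000 cells/well and incubated overnight at 37 °C, 5% CO2. They were loaded with no-wash calcium dye for 1 h, then preincubated with compound in DMSO for 10 min. Stimulation used NPS at EC80 in PBS/0.1% BSA/0.05% Tween-20 with 500 µM Ro 20-1724. Kinetic fluorescence was read at 1 Hz: 6 s baseline, then 4 min. IC50 is the mean ± SD of two independent experiments, each in duplicate.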

Neuropeptide S receptor [45] = target: T1, Neuropeptide S receptor; test: Displacement of [125I]Tyr10-NPS from neuropeptide S receptor (unknown origin); outline: as §4

Cc1c(P(=S)(c2ccccc2)c2ccccc2)n2ccccc2[n+]1C/C=C/c1ccccc1.[Br-]
IC50 (Neuropeptide S receptor [1]): 0.045 µM | concentration at 12 h [2]: 126 nM | IC50 (Mu-type opioid receptor [3]): 0.58 µM | remaining at 0.5 h [4]: 46% | IC50 (Neuropeptide S receptor [5]): 0.0013 µM | concentration at 1 h [6]: 556 nM | Drug uptake (Brain [7]): 57 nmol/g | remaining at 0.5 h [8]: 102% | concentration at 0.5 h [9]: 1150 nM | inhibition (Rattus norvegicus [10]): Active | concentration at 24 h [11]: 54 nM | AUClast (Plasma [12]): 2240 ng·h/mL | AUClast (Brain [13]): 746 ng·h/mL | concentration at 8 h [14]: 214 nM | concentration at 2 h [15]: 386 nM | Tmax (Plasma [16]): 4.98 min | Drug uptake (Brain [17]): 53 nmol/g | Drug uptake (Brain [18]): 52 nmol/g | Drug uptake (Brain [19]): 44 nmol/g | IC50 (Neuropeptide S receptor [20]): 0.00096 µM | Cmax (Plasma [21]): 700 ng/mL | IC50 (Neuropeptide S receptor [22]): 0.0035 µM | Tmax (Brain [23]): 12 h | Drug uptake (Brain [24]): 60 nmol/g | AUC (Plasma [25]): 2560 ng·h/mL | remaining at 0.25 h [26]: 72% | Drug uptake (Brain [27]): 52 nmol/g | remaining at 1 h [28]: 26% | Cmax [29]: 43 ng/mL | Activity (Rattus norvegicus [30]): Non-toxic | inhibition (Mu-type opioid receptor [31]): > 90% | Drug uptake (Brain [32]): 53 nmol/g | concentration at 0.083 h [33]: 1500 nM | concentration at 4 h [34]: 245 nM | remaining at 1 h [35]: 102% | Drug uptake (Brain [36]): 30 nmol/g | Drug uptake (Brain [37]): 93 nmol/g | Activity (Rattus norvegicus [38]): Active | remaining at 0.25 h [39]: 102% | concentration at 0.25 h [40]: 1320 nM | t1/2 (Plasma [41]): 8.8 h | Kp [42]: 33

COc1ccc(C2c3c(ccc4ccccc34)OC3N=CN(CCN4CCOCC4)C(=N)C32)cc1OC (stereo not given)
IC50 (Neuropeptide S receptor [43]): 4.9 µM | IC50 (Neuropeptide S receptor [44]): 1.4 µM | IC50 (Neuropeptide S receptor [45]): 0.19 µM
